Assay [1] deals with T1, Adenosine receptor A3 (Homo sapiens, UniProt P0DMS8).
T1 sequence (P0DMS8 whole entry): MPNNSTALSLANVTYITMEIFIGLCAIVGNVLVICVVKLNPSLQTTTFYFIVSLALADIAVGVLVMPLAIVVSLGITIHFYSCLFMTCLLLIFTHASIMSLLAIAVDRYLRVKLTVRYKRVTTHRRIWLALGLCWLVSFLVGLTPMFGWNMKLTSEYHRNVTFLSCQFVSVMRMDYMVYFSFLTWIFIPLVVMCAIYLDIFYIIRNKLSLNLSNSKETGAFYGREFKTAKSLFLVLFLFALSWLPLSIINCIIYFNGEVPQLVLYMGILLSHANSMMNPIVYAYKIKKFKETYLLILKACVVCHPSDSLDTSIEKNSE
In words: Antagonist activity at human cloned adenosine A3 receptor expressed in CHO cells assessed as inhibition of Cl-IB-MECA-inhibited [3H]cAMP production by scintillation counting. It counts as functional, cell-based. Put shortly: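 hA3-transfected CHO cells (1 × 10⁶ cells/assay), preincubated 10 min at 37 °C with adenosine deaminase 2 IU/mL plus Ro 20-1724, pH 7.4; forskolin 1 μM and Cl-IB-MECA 100 nM present. Stopped with cold 6% TCA; cAMP measured by [3H]cAMP binding-protein competition. IC50 from sigmoid nonlinear regression, mean ± SEM of four experiments; single-point data at 1 μM as percent inhibition.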

For assay [2], the target named is T1, Adenosine receptor A3. Description: Displacement of [125I]AB-MECA from human cloned adenosine A3 receptor expressed in CHO cells after 120 mins by scintillation counting. The format is cell-based. The essentials:
(§1)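 hA3 CHO membranes (50 μg protein) incubated with [125I]AB-MECA 0.5 nM in 50 mM Tris-HCl, 10 mM MgCl2, 1 mM EDTA, pH 7.4, 120 min at 4 °C; six to eight ligand concentrations. Nonspecific binding with 1 μM AB-MECA. Ki via Cheng–Prusoff, mean ± SEM of four assays in duplicate; percent inhibition given at 1 μM.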

For assay [3], the target named is T2, Adenosine receptor A1 (Homo sapiens) (UniProt P30542).
T2 sequence (whole entry): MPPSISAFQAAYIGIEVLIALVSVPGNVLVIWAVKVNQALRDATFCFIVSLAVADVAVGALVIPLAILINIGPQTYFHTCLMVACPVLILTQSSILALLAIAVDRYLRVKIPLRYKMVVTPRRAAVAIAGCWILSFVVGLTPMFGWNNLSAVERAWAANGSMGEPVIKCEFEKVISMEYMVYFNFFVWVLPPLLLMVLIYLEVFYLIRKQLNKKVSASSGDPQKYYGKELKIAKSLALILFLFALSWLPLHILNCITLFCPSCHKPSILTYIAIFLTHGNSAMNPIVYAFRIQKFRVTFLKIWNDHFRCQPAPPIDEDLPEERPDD
In words: Inhibition of [125I]DPCPX binding to human cloned adenosine A1 receptor expressed in CHO cells at 1 uM after 120 mins by scintillation counting. Particulars: in the assay text read “[3H]DPCPX” for “[125I]DPCPX”. The format is cell-based. The essentials: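 Membranes from hA1 CHO (50 μg protein) with [3H]DPCPX 1 nM, 50 mM Tris-HCl pH 7.4, 120 min at 25 °C; nonspecific binding defined by 10 μM CHA. Percent inhibition at 1 μM test compound.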

The target of assay [4] is Adenosine receptor A2a (Homo sapiens) (UniProt P29274). Description: Inhibition of [125I]Z241385 binding to human cloned adenosine A2A receptor expressed in CHO cells at 1 uM after 120 mins by scintillation counting. The format is cell-based.
Assay [5] addresses T3, Adenosine receptor A2b (Homo sapiens) (UniProt P29275).
T3 sequence (whole entry): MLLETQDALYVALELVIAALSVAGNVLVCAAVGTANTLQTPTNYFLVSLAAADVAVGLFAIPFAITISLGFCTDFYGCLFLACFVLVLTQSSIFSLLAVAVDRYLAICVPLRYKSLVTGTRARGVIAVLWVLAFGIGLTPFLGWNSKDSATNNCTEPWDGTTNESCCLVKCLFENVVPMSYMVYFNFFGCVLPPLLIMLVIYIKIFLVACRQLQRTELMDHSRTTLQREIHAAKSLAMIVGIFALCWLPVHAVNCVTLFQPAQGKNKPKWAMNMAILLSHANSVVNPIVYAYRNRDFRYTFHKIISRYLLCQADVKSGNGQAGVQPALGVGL
In words: Antagonist activity at human adenosine A2B receptor expressed in CHO cells assessed as inhibition of NECA-stimulated [3H]cAMP production at 1 uM by scintillation counting. The format is functional, cell-based. Put shortly:
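Suspended CHO cells stably expressing hA2B (1 × 10⁶ cells/assay) in buffer with adenosine deaminase 2 IU/mL and Ro 20-1724, preincubated 10 min at 37 °C, pH 7.4. Stimulated with NECA 200 nM; compound at 1 μM; percent inhibition reported. Stopped with cold 6% TCA, ether-extracted, cAMP quantified by [3H]cAMP competition with beef adrenal binding protein.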

Assay [6] addresses T4, Adenosine receptor A3 (Homo sapiens) (UniProt P0DMS8).
T4 sequence (whole entry): T1 sequence (P0DMS8 whole entry)
Particulars: CHO, 1 uM.

Assay [7] has as its target T4, Adenosine receptor A3 (Homo sapiens). In words: Inhibition of [125I]AB-MECA binding to human cloned adenosine A3 receptor expressed in CHO cells at 1 uM after 120 mins by scintillation counting. The format is cell-based. Put shortly: as §1

Among the data in ChEMBL document CHEMBL1155223, “2-Phenylpyrazolo[4,3-d]pyrimidin-7-one as a new scaffold to obtain potent and selective human A3 adenosine receptor antagonists: new insights into the receptor-antagonist recognition” (J Med Chem, 2009) are IC50, Ki and inhibition values, retold here.

pIC50, pKi: −log10 of the molar value.

Sequence of Adenosine receptor A2a (Homo sapiens) (P29274 whole entry): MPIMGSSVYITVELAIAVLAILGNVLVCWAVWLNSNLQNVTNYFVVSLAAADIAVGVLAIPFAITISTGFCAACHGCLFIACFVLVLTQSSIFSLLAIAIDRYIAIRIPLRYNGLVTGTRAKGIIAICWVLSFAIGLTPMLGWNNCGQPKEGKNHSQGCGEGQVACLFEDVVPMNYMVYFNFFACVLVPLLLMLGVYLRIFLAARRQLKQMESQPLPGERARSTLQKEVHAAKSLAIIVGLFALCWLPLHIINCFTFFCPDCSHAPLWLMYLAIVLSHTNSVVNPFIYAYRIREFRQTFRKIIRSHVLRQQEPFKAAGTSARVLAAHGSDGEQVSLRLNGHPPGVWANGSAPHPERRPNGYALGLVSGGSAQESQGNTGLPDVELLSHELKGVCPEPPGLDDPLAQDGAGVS

`CCc1nc2cn(-c3ccccc3)nc2c(=O)[nH]1`: the pIC50 in assay [1] was 6.61. Further, the pKi in assay [2] is 7.28. Further, the inhibition was 11% in assay [3], 6% in assay [4] and 1% in assay [5].

In the case of `O=c1[nH]c(Cc2ccccc2)nc2cn(-c3ccccc3)nc12`, the pKi in assay [2] is 6.05. The inhibition in assay [3] was determined as 11%; in assay [4], 1%; in assay [5], 4%; in assay [6], 6%.

`O=c1[nH]c(=O)c2nn(-c3ccccc3)cc2[nH]1`: the inhibition in assay [7] turned out to be 12%; in assay [3], 4%; in assay [4] it was 5%; in assay [5] it was 2%.

For `COc1ccc(-n2cc3nc[nH]c(=O)c3n2)cc1`, the pIC50 in assay [1] is 6.57. This compound gave a pKi in assay [2] of 7.27. Besides, the values for the inhibition in assay [3], in assay [4] and in assay [5] were 2%, 1% and 3%, respectively.

In the case of `Cc1nc2cn(-c3ccccc3)nc2c(=O)[nH]1`, the pIC50 in assay [1] is 7.06. Besides, in assay [2], the pKi is 7.80. Further, the figures for the inhibition in assay [3], in assay [4] and in assay [5] were 9%, 1% and 2%, respectively.

As to `CCc1nc2cn(-c3ccc(OC)cc3)nc2c(=O)[nH]1`, the pIC50 in assay [1] is 7.20. Besides, the pKi in assay [2] is 7.85. In addition, the inhibition in assay [3] came out at 1%; in assay [4] it was 1%; in assay [5] it was 5%.

Turning to `O=c1[nH]cnc2cn(-c3ccccc3)nc12`, in assay [1], the pIC50 was 6.14. This compound also gave a pKi in assay [2] of 6.73. The figures for the inhibition in assay [3], in assay [4] and in assay [5] were 1%, 1% and 3%, respectively.

Take `Cc1cccc(-n2cc3nc(C)[nH]c(=O)c3n2)c1`: the pIC50 in assay [1] was 6.45. This compound also had a pKi in assay [2] of 7.14. Further, the inhibition in assay [3] was 4%; in assay [4], 1%; in assay [5] it was 2%.

Turning to `O=c1[nH]c(-c2ccccc2)nc2cn(-c3ccccc3)nc12`, the inhibition is 10% in assay [7], 22% in assay [3], 10% in assay [4] and 4% in assay [5].

As to `Cc1ccc(-n2cc3nc(C)[nH]c(=O)c3n2)cc1`, the pIC50 in assay [1] is 7.34. In assay [2], the pKi was 8.00. The figures for the inhibition in assay [3], in assay [4] and in assay [5] were 1%, 1% and 4%, respectively.

Take `COc1ccc(-n2cc3nc(-c4ccccc4)[nH]c(=O)c3n2)cc1`: the inhibition in assay [7] worked out at 16%; in assay [3], 1%; in assay [4], 1%; in assay [5], 5%.

`COc1ccc(-n2cc3nc(C)[nH]c(=O)c3n2)cc1`: in assay [1], the pIC50 is 8.28. For the same compound, the pKi in assay [2] was 8.92. Further, the inhibition in assay [3] turned out to be 5%; in assay [4], 1%; in assay [5], 2%.

As for `Nc1nc(NCCc2ccc(O)cc2)nc2nc(-c3ccco3)nn12`, the inhibition in assay [7] was 5%; in assay [6], 2%.

`COc1ccc(-n2cc3nc(Cc4ccccc4)[nH]c(=O)c3n2)cc1`: the pIC50 in assay [1] is 6.07. The compound also had a pKi in assay [2] of 6.60. The figures for the inhibition in assay [3], in assay [4] and in assay [5] were 10%, 1% and 4%, respectively.
